Active and inactive are the calls of the source. The rule behind the calls is not given here.
Key:
RAW264.7 [1] = experiment: Cytotoxicity against mouse RAW264.7 cells assessed as reduction in cell viability at 1 uM measured after 20 hrs by MTS assay; format: toxicity, cell-based; conditions: raw264.7, 20 h
How it was run: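 MTS viability assay. RAW 264.7 cells seeded at 25,000 cells/cm2; HBE and hASM cells at 70% confluency and serum-starved for 24 h. Exposure for 20 h with LPS/IFNγ stimulation. MTS reagent added for 1 h at 37 °C in the dark, absorbance read at 490 nm. LPS/IFNγ-stimulated cells without inhibitor set at 100%.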

RAW264.7 [2] = experiment: Antiinflammatory activity in mouse RAW264.7 cells assessed as effect on LPS/IFNgamma-induced iNOS gene expression at 1 uM preincubated for 20 hrs followed by LPS/IFNgamma stimulation and measured after 4 hrs by RT-qPCR analysis; format: functional, cell-based; conditions: time 24.0 hrs
How it was run: (§1)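 RAW 264.7 macrophages in DMEM/10% FBS received 1 μM RGFP966 for 20 h, with LPS/IFNγ for the last 4 h. Washed with cold DPBS, total RNA isolated, integrity checked by 28S/18S. RT-qPCR by comparative Ct (2−ΔΔCt), fold change versus LPS/IFNγ control. Mean ± SD of 3–5 independent experiments.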

RAW264.7 [3] = experiment: Antiinflammatory activity in mouse RAW264.7 cells assessed as down regulation of LPS/IFNgamma-induced IL-12b gene expression at 1 uM preincubated for 20 hrs followed by LPS/IFNgamma stimulation and measured after 4 hrs by RT-qPCR analysis; format: functional, cell-based; conditions: time 24.0 hrs; how it was run: as §1
HASMC [4] = experiment: Antiinflammatory activity in HASMC cells assessed as effect on LPS/IFNgamma-induced IL-1beta gene expression at 2 uM […] by RT-qPCR analysis; format: functional, cell-based; conditions: Homo sapiens
How it was run: (§2)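 HBE cells (passage 73–103) or immortalized hASM cells (2–3 donors, passage 27–35), serum-starved. Then 2 μM RGFP966 for 20 h, with LPS/IFNγ for the last 4 h. Total RNA isolated; RT-qPCR by 2−ΔΔCt, fold change versus LPS/IFNγ control. Mean ± SD of 3–5 independent experiments.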

HASMC [5] = experiment: Antiinflammatory activity in HASMC cells assessed as effect on LPS/IFNgamma-induced IL-6 gene expression at 2 uM […] and measured after 4 hrs by RT-qPCR analysis; format: functional, cell-based; conditions: Homo sapiens; how it was run: as §2
[6] = target: T1, Histone deacetylase 3 (Mus musculus) (UniProt O88895); experiment: Inhibition of HDAC3 in mouse RAW264.7 cells assessed as effect on LPS/IFNgamma-induced NF-kappaB p65 nuclear translocation preincubated for 20 hrs followed by LPS/IFNgamma stimulation and measured after 1 hr by immunofluorescence microscopy; format: cell-based
T1 sequence (whole entry): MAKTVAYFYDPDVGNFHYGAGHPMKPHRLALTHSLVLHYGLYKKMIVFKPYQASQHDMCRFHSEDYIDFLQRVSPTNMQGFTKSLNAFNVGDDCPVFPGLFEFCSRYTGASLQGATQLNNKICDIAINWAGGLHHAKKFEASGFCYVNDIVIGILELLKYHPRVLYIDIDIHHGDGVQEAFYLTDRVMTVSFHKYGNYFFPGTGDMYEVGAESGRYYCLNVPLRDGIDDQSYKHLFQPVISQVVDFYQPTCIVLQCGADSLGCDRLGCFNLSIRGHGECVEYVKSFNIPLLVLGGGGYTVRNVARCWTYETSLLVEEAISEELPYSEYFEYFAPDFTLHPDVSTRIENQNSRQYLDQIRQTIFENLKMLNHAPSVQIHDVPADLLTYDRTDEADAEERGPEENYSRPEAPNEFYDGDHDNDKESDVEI
How it was run: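 RAW 264.7 seeded at 20,000 cells/cm2, 1 μM inhibitor 20 h then 1 h LPS/IFNγ; fixed 4% formaldehyde, permeabilized 0.25% Triton X-100, blocked 5% BSA; rabbit anti-p65 (1:250, 2 h 4 °C) with AlexaFluor488 secondary, Hoechst nuclei; confocal imaging at identical settings; 3 independent experiments.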

RAW264.7 [7] = experiment: Antiinflammatory activity in LPS/IFNgamma-stimulated mouse RAW264.7 cells assessed as reduction in HDAC2 expression preincubated for 20 hrs followed by LPS/IFNgamma stimulation and measured after 4 hrs by Western blot analysis; format: functional, cell-based; conditions: time 24.0 hrs
How it was run: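 RAW 264.7 cells were LPS/IFNγ-stimulated after inhibitor exposure, then lysed in Hepes/Triton buffer containing DTT, butyrate and protease inhibitors, freeze-thawed and cleared. Immunoblot with milk blocking and overnight primary antibody at 4 °C. Densitometry normalized to β-actin, LPS/IFNγ control set at 100%. Mean ± SD of 4 independent experiments.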

RAW264.7 [8] = experiment: Antiinflammatory activity in LPS/IFNgamma-stimulated mouse RAW264.7 cells assessed as effect on NF-kappaB p65 mRNA expression preincubated for 20 hrs followed by LPS/IFNgamma stimulation and measured after 4 hrs by RT-qPCR analysis; format: functional, cell-based; conditions: time 24.0 hrs
RAW264.7 [9] = experiment: Antiinflammatory activity in LPS/IFNgamma-stimulated mouse RAW264.7 cells assessed as effect on NF-kappaB p65 expression preincubated for 20 hrs followed by LPS/IFNgamma stimulation and measured after 4 hrs by Western blot analysis; format: functional, cell-based; conditions: time 24.0 hrs
Lung [10] = experiment: Antiinflammatory activity in C57bl/6 mouse precision-cut lung slices assessed as effect on LPS/IFNgamma-induced HDAC1 gene expression at 1 to 10 uM preincubated for 20 hrs followed by LPS/IFNgamma stimulation and measured after 4 hrs by RT-qPCR analysis; format: functional, tissue-based; conditions: dose 1-10 µM, time 24.0 hrs
Lung [11] = experiment: Antiinflammatory activity in C57bl/6 mouse precision-cut lung slices assessed as effect on LPS/IFNgamma-induced HDAC3 expression at 1 to 10 uM preincubated for 20 hrs followed by LPS/IFNgamma stimulation and measured after 4 hrs by Western blot analysis; format: functional, tissue-based; conditions: dose 1-10 µM, time 24.0 hrs
[12] = target: Histone deacetylase 2 (Mus musculus) (UniProt P70288); experiment: Effect on HDAC2 nuclear localization in LPS/IFNgamma-stimulated mouse RAW264.7 cells preincubated for 20 hrs followed by LPS/IFNgamma stimulation and measured after 1 hr by Hoechst staining based confocal laser scanning microscopy; format: cell-based
Sequence of Histone deacetylase 2 (Mus musculus) (P70288 whole entry): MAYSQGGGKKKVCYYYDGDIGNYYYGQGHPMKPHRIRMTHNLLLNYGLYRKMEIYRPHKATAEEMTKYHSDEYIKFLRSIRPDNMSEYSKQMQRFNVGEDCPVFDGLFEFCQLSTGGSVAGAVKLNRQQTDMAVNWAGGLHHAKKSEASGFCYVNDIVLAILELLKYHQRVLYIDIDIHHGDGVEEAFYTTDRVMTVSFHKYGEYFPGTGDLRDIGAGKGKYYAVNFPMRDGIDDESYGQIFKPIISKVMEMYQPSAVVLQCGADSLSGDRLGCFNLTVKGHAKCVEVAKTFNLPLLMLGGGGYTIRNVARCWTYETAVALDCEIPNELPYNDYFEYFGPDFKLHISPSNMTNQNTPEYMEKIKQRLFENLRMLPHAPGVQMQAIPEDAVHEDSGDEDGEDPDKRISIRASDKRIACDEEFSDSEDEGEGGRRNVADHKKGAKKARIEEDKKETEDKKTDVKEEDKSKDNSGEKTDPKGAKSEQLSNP
How it was run: (§3)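 RAW 264.7 cells at 20,000 cells/cm2 received 1 μM RGFP966 for 20 h, then 1 h LPS/IFNγ. Fixed in 4% formaldehyde, permeabilized with 0.25% Triton X-100, blocked with 5% BSA. Primary antibodies 2 h at 4 °C, AlexaFluor secondaries 1 h, Hoechst nuclear stain. Confocal imaging at 630×; 4 independent experiments.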

[13] = target: T1, Histone deacetylase 3 (Mus musculus); experiment: Effect on HDAC3 nuclear localization in LPS/IFNgamma-stimulated mouse RAW264.7 cells preincubated for 20 hrs followed by LPS/IFNgamma stimulation and measured after 1 hr by Hoechst staining based confocal laser scanning microscopy; format: cell-based; how it was run: as §3
[14] = target: Histone deacetylase 1 (Mus musculus) (UniProt O09106); experiment: Effect on HDAC1 nuclear localization in LPS/IFNgamma-stimulated mouse RAW264.7 cells preincubated for 20 hrs followed by LPS/IFNgamma stimulation and measured after 1 hr by Western blot analysis; format: cell-based
Sequence of Histone deacetylase 1 (Mus musculus) (O09106 whole entry): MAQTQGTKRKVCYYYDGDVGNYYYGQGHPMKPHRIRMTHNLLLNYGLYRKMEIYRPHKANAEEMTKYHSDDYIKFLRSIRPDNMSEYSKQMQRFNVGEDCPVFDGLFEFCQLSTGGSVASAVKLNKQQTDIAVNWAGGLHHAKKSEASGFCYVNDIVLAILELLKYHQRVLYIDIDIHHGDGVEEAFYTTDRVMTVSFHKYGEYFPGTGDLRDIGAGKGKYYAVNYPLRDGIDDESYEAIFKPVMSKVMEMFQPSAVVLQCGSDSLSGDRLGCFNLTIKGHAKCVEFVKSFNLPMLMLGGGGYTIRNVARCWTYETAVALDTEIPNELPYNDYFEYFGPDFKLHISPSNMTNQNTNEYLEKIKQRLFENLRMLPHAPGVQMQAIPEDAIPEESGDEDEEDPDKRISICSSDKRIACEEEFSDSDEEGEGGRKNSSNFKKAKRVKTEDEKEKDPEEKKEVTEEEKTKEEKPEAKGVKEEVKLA
How it was run: (§4)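 RAW 264.7 cells treated for 20 h, then 1 h LPS/IFNγ, and fractionated into nuclear and cytosolic parts. Fractions immunoblotted, with PARP-1 and β-actin as internal controls. Densitometry with vehicle control set at 100%. Mean ± SD of 3–4 independent experiments.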

[15] = target: Histone deacetylase 2 (Mus musculus) (UniProt P70288); experiment: Effect on HDAC2 nuclear localization in LPS/IFNgamma-stimulated mouse RAW264.7 cells preincubated for 20 hrs followed by LPS/IFNgamma stimulation and measured after 1 hr by Western blot analysis; format: cell-based; how it was run: as §4

inhibition [6]: inactive
Activity [12]: inactive
Activity [13]: inactive
Activity [14]: inactive
Activity [15]: inactive
SMILES: Nc1cc(F)ccc1NC(=O)/C=C/c1cnn(C/C=C/c2ccccc2)c1
Activity (RAW264.7 [1]): Non-Toxic
Activity (RAW264.7 [2]): inactive
Activity (RAW264.7 [3]): Active
Activity (HASMC [4]): inactive
Activity (HASMC [5]): inactive
Activity (RAW264.7 [7]): Active
Activity (RAW264.7 [8]): inactive
Activity (RAW264.7 [9]): inactive
Activity (Lung [10]): inactive
Activity (Lung [11]): inactive

— ChEMBL document CHEMBL5653624 (Biochem Pharmacol, 2016)
